Laboratory results as given in ChEMBL document CHEMBL4706482, “Structural optimization of aminopyrimidine-based CXCR4 antagonists” (Eur J Med Chem, 2020).
The source made the active and inactive calls. The rule behind the calls is not given here.

Tests used:
[1] = molecular target: T1, C-X-C chemokine receptor type 4 (Homo sapiens, UniProt P61073); test: Antagonist activity at CXCR4 in human HPBALL cells assessed as inhibition of APC-conjugate clone 12G5 antibody signal incubated for 3 hrs by flow cytometric analysis; format: cell-based
Target sequence in this assay (P61073 whole entry): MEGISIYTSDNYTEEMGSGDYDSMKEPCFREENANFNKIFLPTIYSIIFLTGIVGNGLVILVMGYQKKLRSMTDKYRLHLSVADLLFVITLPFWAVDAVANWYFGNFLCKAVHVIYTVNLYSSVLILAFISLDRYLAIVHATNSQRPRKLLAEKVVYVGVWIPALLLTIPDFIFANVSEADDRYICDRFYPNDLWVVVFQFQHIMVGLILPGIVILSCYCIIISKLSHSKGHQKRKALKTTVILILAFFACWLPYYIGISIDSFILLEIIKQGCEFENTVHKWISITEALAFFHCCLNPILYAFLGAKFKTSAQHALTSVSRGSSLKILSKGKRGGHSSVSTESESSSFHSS

[2] = molecular target: CYP2D6 (Homo sapiens, UniProt P10635); test: Inhibition of CYP2D6 in human liver microsomes using dextromethorphan as substrate at 10 uM preincubated for 10 mins followed by NADPH addition and measured after 10 mins by LC-MS/MS analysis relative to control; format: ADME; conditions: probe dextromethorphan, time 20 min
Chain of CYP2D6 (P10635 whole entry): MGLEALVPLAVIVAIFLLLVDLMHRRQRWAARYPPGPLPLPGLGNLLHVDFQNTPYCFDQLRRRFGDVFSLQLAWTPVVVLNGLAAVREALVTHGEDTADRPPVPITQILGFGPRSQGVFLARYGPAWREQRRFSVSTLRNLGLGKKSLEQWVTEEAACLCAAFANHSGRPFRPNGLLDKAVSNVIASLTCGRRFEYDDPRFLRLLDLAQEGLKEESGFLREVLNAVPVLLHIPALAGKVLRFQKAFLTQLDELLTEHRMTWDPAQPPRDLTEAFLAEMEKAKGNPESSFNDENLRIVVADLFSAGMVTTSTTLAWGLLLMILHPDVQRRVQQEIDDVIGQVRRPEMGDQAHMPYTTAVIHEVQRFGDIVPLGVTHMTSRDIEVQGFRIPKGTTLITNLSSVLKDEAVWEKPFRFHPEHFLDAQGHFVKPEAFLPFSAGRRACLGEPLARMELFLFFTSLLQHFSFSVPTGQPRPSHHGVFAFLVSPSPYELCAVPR
Summary of the method: (§1)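 Human liver microsomes 0.2 mg/mL in 100 mM phosphate, pH 7.4, compound 10 µM, probe substrate midazolam 1 µM (CYP3A4) or dextromethorphan 5 µM (CYP2D6). After a 10 min preincubation, reaction started with 1 mM NADPH, 37 °C for 10 min, then stopped with cold acetonitrile. Metabolites quantified by LC-MS/MS. Triplicate incubations.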

[3] = molecular target: Voltage-gated inwardly rectifying potassium channel KCNH2 (Homo sapiens, UniProt Q12809); test: Inhibition of human ERG stably expressed in CHO cells after 4 mins; format: cell-based
Chain of Voltage-gated inwardly rectifying potassium channel KCNH2 (Q12809 whole entry): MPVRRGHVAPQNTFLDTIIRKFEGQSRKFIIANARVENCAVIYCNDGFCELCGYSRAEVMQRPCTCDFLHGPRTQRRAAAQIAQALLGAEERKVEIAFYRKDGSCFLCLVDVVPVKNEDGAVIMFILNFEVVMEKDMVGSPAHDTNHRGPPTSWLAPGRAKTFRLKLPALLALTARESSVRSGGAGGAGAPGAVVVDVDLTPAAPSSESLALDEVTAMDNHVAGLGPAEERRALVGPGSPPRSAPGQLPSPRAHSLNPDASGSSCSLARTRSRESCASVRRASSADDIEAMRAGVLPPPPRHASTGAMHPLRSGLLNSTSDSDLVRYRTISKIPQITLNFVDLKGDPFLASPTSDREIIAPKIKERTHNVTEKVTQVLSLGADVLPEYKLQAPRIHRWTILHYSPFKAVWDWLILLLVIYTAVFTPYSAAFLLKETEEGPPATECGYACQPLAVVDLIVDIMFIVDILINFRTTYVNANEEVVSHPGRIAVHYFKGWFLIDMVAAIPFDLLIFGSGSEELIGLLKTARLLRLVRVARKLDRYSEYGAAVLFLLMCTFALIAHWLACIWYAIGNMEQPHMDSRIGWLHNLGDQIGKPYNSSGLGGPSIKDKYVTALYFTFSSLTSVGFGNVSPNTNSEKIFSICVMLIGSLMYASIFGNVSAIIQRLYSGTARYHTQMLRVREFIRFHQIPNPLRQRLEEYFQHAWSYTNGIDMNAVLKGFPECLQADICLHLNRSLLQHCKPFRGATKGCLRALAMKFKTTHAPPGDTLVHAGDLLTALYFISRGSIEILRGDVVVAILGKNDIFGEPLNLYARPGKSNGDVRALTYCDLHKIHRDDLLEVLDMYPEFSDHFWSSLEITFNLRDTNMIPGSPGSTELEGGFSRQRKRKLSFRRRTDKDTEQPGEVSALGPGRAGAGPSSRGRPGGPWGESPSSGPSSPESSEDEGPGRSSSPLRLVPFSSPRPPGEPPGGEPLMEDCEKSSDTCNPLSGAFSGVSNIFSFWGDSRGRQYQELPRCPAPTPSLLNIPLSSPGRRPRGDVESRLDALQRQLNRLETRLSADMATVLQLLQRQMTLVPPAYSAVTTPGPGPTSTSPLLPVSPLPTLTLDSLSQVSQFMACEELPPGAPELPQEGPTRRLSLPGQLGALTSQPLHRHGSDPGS
Summary of the method: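 hERG-expressing CHO cells on automated QPatch. Holding potential -80 mV, 500 ms step to +20 mV, tail current measured at -50 mV, pulses every 20 s. External solution 4 mM K⁺, 1 mM Mg²⁺, 2 mM Ca²⁺. Effect quantified 4 min after compound application.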

[4] = molecular target: T2, C-X-C chemokine receptor type 1 (Homo sapiens) (UniProt P25024); test: Antagonist activity at CXCR1 (unknown origin) stably expressed in HEK293 cells assessed as reduction in IL-8-induced intracellular calcium change up to 10000 nM incubated for 15 mins followed by IL-8-stimulation and measured after 15 mins by cAMP-d2/Eu-Anti-cAM based fluorescence assay; format: functional, cell-based; conditions: dose nM <=10000, time 30.0 min, in the assay text read “intracellular cAMP change” for “intracellular calcium change”
T2 sequence (whole entry): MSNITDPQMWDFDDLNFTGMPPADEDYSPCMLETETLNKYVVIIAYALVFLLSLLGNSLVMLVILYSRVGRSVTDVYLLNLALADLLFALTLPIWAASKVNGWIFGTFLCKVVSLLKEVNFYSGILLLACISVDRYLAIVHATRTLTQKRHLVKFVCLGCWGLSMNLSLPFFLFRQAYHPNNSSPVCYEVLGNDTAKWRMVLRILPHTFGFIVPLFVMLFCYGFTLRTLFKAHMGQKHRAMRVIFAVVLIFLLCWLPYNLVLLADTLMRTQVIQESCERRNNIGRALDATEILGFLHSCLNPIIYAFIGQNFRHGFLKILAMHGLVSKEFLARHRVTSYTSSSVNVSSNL
Summary of the method: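 HEK293 cells overexpressing CXCR1, trypsin-dissociated, 2000 cells/well. Compound in a 10-point 4-fold series, 15 min at rt, then forskolin 4.4 µM plus IL-8 100 nM (in the added solution) for 15 min at rt. cAMP measured with cAMP-d2/Eu-anti-cAMP HTRF, 60 min at rt, read at 665/615 nm.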

[5] = Efflux ratio in across basolateral to apical side over apical to basolateral side in human Caco2 cells at 10 uM after 90 mins by LC-MS/MS analysis; format: ADME, cell-based; conditions: Caco-2
Summary of the method: (§2)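 Caco-2 cells grown 21–28 days on polycarbonate inserts. TEER and Lucifer Yellow checked before and after the assay. Compound at 10 µM in HBSS with 25 mM HEPES, pH 7.4, tested A-B and B-A, 37 °C for 90 min. Samples quantified by LC-MS/MS against a standard curve.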

[6] = Protein binding in rat plasma; format: ADME, cell-free; conditions: read-out: PPB (converted)
[7] = system: MDA-MB-231; test: Cytotoxicity against human MDA-MB-231 cells assessed as reduction in cell viability up to 1000 nM by CellTiter-Glo assay; format: functional, cell-based; conditions: dose nM <=1000
Summary of the method: (§3)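 Cell viability measured with CellTiter-Glo ATP luminescence at compound concentrations up to 1000 nM.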

[8] = molecular target: T1, C-X-C chemokine receptor type 4; test: Antagonist activity at CXCR4 in human MDA-MB-231 cells assessed as inhibition of CXCL12-mediated chemotaxis at 100 nM after 22 hrs by transwell assay; conditions: filed as antagonist
Target sequence in this assay (P61073 whole entry, looked up): as the sequence (P61073 whole entry) above

[9] = Half life in rat liver microsomes at 1 uM preincubated for 10 mins followed by NADPH addition and measured up to 60 mins by LC-MS/MS analysis; format: ADME, Microsome; conditions: time <=70 min
[10] = system: MEF; test: Cytotoxicity against MEF cells assessed as reduction in cell viability up to 1000 nM by CellTiter-Glo assay; format: cell-based; conditions: mouse; summary of the method: as §3
[11] = Protein binding in human plasma; format: ADME, cell-free; conditions: read-out: PPB
[12] = Apparent permeability across apical to basal side in human Caco2 cells at 10 uM after 90 mins by LC-MS/MS analysis; format: ADME, cell-based; conditions: Caco-2; summary of the method: as §2
[13] = molecular target: T3, C-C chemokine receptor type 6 (Homo sapiens) (UniProt P51684); test: Antagonist activity at CCR6 in human CD4-positive cells assessed as inhibition of CCL20-induced calcium signal up to 10000 nM by FLIPR assay; format: functional, cell-based; conditions: CD4+ve Th, dose nM <=10000
T3 sequence (whole entry): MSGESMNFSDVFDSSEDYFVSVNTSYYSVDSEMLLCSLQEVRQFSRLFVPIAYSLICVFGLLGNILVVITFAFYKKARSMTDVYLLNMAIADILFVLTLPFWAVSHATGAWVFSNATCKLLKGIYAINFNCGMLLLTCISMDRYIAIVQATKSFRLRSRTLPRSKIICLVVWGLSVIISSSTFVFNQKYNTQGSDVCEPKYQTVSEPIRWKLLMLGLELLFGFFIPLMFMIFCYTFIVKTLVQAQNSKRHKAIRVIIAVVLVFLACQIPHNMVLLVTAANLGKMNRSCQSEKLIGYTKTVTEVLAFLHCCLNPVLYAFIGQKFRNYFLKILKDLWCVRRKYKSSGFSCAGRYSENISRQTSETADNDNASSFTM
Summary of the method: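 Cryopreserved activated human CD4+ CCR6-enriched T cells at 2.5×10^6/mL in HBSS/20 mM HEPES/0.005% P-104, loaded with Calcium 4 dye. Compound final 10 µM to 0.035 nM in 0.5% DMSO, followed by CCL20 stimulation. Calcium flux read on FLIPR Tetra. % effect taken relative to on-plate controls; IC50 from a four-parameter logistic fit.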

[14] = molecular target: T1, C-X-C chemokine receptor type 4; test: Antagonist activity at CXCR4 in human CD4-positive T cells assessed as inhibition of CXCL12-induced calcium signal incubated for 20 mins by FLIPR assay; format: functional, cell-based, CD4+ve Th
Target sequence in this assay (P61073 whole entry): as the sequence (P61073 whole entry) above

[15] = system: Hepa1-6; test: Cytotoxicity against […] cells assessed as reduction in cell viability up to 1000 nM by CellTiter-Glo assay; format: functional, cell-based; conditions: dose nM <=1000
[16] = system: L929; test: Cytotoxicity against mouse L929 cells assessed as reduction in cell viability up to 1000 nM by CellTiter-Glo assay; format: cell-based
[17] = Protein binding in mouse plasma; format: ADME, cell-free; conditions: read-out: PPB (converted)
[18] = Intrinsic clearance in rat liver microsomes at 1 uM preincubated for 10 mins followed by NADPH addition and measured up to 60 mins by LC-MS/MS analysis; format: ADME, Microsome; conditions: time <=70 min, read-out: CLH
[19] = molecular target: CYP3A4 (Homo sapiens, UniProt P08684); test: Inhibition of CYP3A4 in human liver microsomes using midazolam as substrate at 10 uM preincubated for 10 mins followed by NADPH addition and measured after 10 mins by LC-MS/MS analysis relative to control; format: ADME; conditions: probe midazolam, time 20 min; summary of the method: as §1
Chain of CYP3A4 (P08684 whole entry): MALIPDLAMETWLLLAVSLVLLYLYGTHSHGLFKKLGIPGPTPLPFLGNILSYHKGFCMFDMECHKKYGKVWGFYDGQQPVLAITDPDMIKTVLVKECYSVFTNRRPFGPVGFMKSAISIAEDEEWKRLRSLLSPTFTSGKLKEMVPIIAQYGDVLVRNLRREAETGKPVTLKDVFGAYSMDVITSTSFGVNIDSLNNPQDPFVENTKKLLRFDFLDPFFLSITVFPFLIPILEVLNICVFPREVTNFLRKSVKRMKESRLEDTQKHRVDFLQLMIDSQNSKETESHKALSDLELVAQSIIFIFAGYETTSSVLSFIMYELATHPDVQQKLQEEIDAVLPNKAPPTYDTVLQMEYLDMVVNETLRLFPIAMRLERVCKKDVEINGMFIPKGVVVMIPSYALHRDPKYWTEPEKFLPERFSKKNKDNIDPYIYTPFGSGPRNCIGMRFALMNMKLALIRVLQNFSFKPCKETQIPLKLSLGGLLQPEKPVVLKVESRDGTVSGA

Compound | IC50 [1] [nM] | other results
CN1CCN(c2cc(CN(C)[C@H]3CCCc4cccnc43)nc(C(F)(F)F)n2)CC1 | 293 | 
CCNc1nc(CN(C)C2CCCc3cccnc32)cc(N2CCN(C)CC2)n1 (racemic) | 105 | 
Cc1nc(CN(C)[C@H]2CCCc3cccnc32)cc(N2CCN(C)CC2)n1 | 8.8 | inhibition at 10 min, 10 µM [2]: 57%; IC50 [3]: 8000 nM; Activity [4]: inactive; efflux ratio at 1.5 h, 10 µM [5]: 0.86; fraction unbound [6]: 0.18; Activity [7]: inactive; Activity [8]: Active; half-life at 1 µM [9]: 1.6 min; Activity [10]: Non-Toxic; fraction unbound [11]: 0.01; Papp A→B at 1.5 h, 10 µM [12]: 27 ×10⁻⁶ cm/s; Activity [13]: inactive; IC50 [14]: 0.02 nM; Activity [15]: inactive; Activity [16]: Non-Toxic; fraction unbound [17]: 0.11; CLint scaled at 1 µM [18]: 1570 mL/min/kg; inhibition at 10 min, 10 µM [19]: 48%
Cc1nc(CN(C)C2CCCc3cccnc32)cc(N2CCN(C)CC2)n1 (racemic) | 12 | 
CN1CCN(c2cc(CN(C)C3CCCc4cccnc43)nc(N)n2)CC1 (racemic) | 23 | 
Cc1nc(CN(C)[C@H]2CCCc3cccnc32)cc(NCCCN2CCOCC2)n1 | 36 | 
CCc1nc(CN(C)C2CCCc3cccnc32)cc(N2CCN(C)CC2)n1 (racemic) | 25 | 
Cc1nc(CN(C)[C@H]2CCCc3cccnc32)cc(N2CCN3CCC[C@@H]3C2)n1 | 30 | 
CN1CCN(c2cc(CN(C)C3CCCc4cccnc43)nc(N(C)CCO)n2)CC1 (racemic) | 792 | 
CN1CCN(c2cc(CN(C)C3CCCc4cccnc43)nc(N3CCCC3)n2)CC1 (racemic) | > 10000 | 
CC(C)Nc1nc(CN(C)C2CCCc3cccnc32)cc(N2CCN(C)CC2)n1 (racemic) | 930 | 
CN1CCN(c2cc(CN(C)C3CCCc4cccnc43)nc(C3CC3)n2)CC1 (racemic) | 23 | 
Cc1nc(CN(C)C2CCCc3cccnc32)c(C#N)c(N2CCN(C)CC2)n1 (racemic) | 33 | 
Cc1nc(CN(C)[C@H]2CCCc3cccnc32)cc(N2CCN(C)C[C@H]2C)n1 | 21 | 
CN1CCN(c2cc(CN(C)C3CCCc4cccnc43)nc(N(C)C)n2)CC1 (racemic) | > 10000 | 
CC(C)Oc1nc(CN(C)C2CCCc3cccnc32)cc(N2CCN(C)CC2)n1 (racemic) | 151 | 
Cc1nc(CN(C)[C@H]2CCCc3cccnc32)cc(N2C[C@@H](C)N(C)[C@@H](C)C2)n1 | 8.3 | 
Cc1nc(CN(C)[C@H]2CCCc3cccnc32)cc(N(C)CCO)n1 | > 10000 | 
CCN(Cc1cc(N2CCN(C)CC2)nc(C)n1)C1CCCc2cccnc21 (racemic) | 17 | 
Cc1nc(CN(C)[C@H]2CCCc3cccnc32)cc(N2CCN(C)[C@@H](C)C2)n1 | 14 | 
Cc1nc(CN(C)C2CCCc3cccnc32)c(F)c(N2CCN(C)CC2)n1 (racemic) | 12 | 
CC(C)c1nc(CN(C)C2CCCc3cccnc32)cc(N2CCN(C)CC2)n1 (racemic) | 256 | 
CN1CCN(c2cc(CN(C)C3CCCc4cccnc43)nc(-c3cnn(C)c3)n2)CC1 (racemic) | 1290 | 
CCN1CCN(c2cc(CN(C)[C@H]3CCCc4cccnc43)nc(C)n2)CC1 | 10 | 

Continued by falling IC50 [1], values first:

IC50 [1] [nM] | Compound | other results
2890 | CN1CCN(c2cc(CN(C)C3CCCc4cccnc43)nc(-c3ccccc3)n2)CC1 (racemic) | 
2440 | CN1CCN(c2cc(CN(C)C3CCCc4cccnc43)nc(N3CCOCC3)n2)CC1 (racemic) | 
130 | Cc1nc(CN(C)[C@H]2CCCc3cccnc32)cc(N2CCN(C3COC3)CC2)n1 | 
101 | Cc1nc(CN(C)[C@H]2CCCc3cccnc32)cc(N2CCC(N3CCOCC3)CC2)n1 | 
96 | Cc1nc(CN(C)[C@H]2CCCc3cccnc32)cc(N2CCC(N3CCN(C)CC3)CC2)n1 | 
78 | CCOc1nc(CN(C)C2CCCc3cccnc32)cc(N2CCN(C)CC2)n1 (racemic) | 
70 | Cc1nc(CN(C)[C@H]2CCCc3cccnc32)cc(N2CCN(C3CC3)CC2)n1 | 
66 | Cc1nc(CN(C)[C@H]2CCCc3cccnc32)cc(NCCN2CCOCC2)n1 | 
58 | CNc1nc(CN(C)C2CCCc3cccnc32)cc(N2CCN(C)CC2)n1 (racemic) | 
51 | Cc1nc(CN(CC2CC2)C2CCCc3cccnc32)cc(N2CCN(C)CC2)n1 (racemic) | 
25 | COc1nc(CN(C)C2CCCc3cccnc32)cc(N2CCN(C)CC2)n1 (racemic) | 
18 | Cc1nc(CN(C)[C@H]2CCCc3cccnc32)cc(N2CCN3CCC[C@H]3C2)n1 | 
14 | Cc1nc(CN(C)[C@H]2CCCc3cccnc32)cc(N2CCN(C)C[C@@H]2C)n1 | 
8.3 | Cc1nc(CN(C)[C@H]2CCCc3cccnc32)cc(N2CCN(C)[C@H](C)C2)n1 | 
